We go through one compound from ChEMBL document CHEMBL3585325, “Discovery of (1R,2S)-2-{[(2,4-Dimethylpyrimidin-5-yl)oxy]methyl}-2-(3-fluorophenyl)-N-(5-fluoropyridin-2-yl)cyclopropanecarboxamide (E2006): A Potent and Efficacious Oral Orexin Receptor Antagonist” (J Med Chem, 2015).

Data set [1] in a line: Activity at P-gp (unknown origin) assessed as corrected flux ratio. The settings on record: human. The format is ADME. In a few lines:
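Reported as corrected flux ratio, i.e. the MDR1 flux ratio divided by the PK1 flux ratio.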

In data set [2] the target is T1, Orexin/Hypocretin receptor type 1 (Homo sapiens, UniProt O43613).
T1 sequence (O43613 whole entry): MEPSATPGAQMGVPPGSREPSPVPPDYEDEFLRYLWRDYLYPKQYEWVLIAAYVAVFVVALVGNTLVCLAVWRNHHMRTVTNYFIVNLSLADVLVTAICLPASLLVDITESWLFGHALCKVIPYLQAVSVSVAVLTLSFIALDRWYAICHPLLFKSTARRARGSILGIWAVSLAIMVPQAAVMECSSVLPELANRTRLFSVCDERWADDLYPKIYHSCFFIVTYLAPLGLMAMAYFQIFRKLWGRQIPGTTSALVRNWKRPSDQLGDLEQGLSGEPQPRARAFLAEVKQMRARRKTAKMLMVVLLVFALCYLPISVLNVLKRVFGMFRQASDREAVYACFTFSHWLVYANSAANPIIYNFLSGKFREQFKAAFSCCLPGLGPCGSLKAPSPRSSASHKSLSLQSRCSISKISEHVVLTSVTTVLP
In words: Binding affinity to human OX1R by radioligand displacement binding assay. In a few lines: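 Ki values come from single experiments run in triplicate.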
(In general: In a radioligand displacement assay an active substance lowers the binding of a labelled ligand.)

Data set [3] in a line: Aqueous solubility of the compound in Japanese Pharmacopoeia 1st fluid at pH 1.2 by DMSO solution precipitation method. The format is physicochemical. The gist of the method:
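Solubility in Japanese Pharmacopoeia 1st fluid (aqueous HCl containing 34 mM NaCl), pH 1.2, measured at room temperature by precipitation from a DMSO solution.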

In another data set the target is Cytochrome P450 2C19 (Homo sapiens, UniProt P33261). Nature of the data set: Inhibition of CYP2C19 in human liver microsomes using S-mephenytoin as susbtrate incubated for 30 mins prior to substrate addition for 10 mins by LC-MS/MS analysis. The format is ADME. (In general: Microsomes from liver hold many membrane-bound enzymes, among them those of drug oxidation.)
Sequence of Cytochrome P450 2C19 (P33261 whole entry): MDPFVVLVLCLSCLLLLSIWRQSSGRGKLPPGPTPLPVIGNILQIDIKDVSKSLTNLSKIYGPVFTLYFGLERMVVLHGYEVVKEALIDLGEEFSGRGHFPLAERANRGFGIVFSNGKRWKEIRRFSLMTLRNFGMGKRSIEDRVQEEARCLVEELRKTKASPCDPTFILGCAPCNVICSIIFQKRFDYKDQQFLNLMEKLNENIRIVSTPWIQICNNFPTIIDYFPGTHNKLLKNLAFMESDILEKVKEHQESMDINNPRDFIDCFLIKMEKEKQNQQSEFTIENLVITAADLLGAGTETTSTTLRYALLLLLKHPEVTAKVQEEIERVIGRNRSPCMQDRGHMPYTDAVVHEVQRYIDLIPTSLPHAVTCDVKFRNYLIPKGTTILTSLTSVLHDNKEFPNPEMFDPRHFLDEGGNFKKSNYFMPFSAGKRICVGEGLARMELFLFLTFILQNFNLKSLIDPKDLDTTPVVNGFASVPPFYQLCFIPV

In another data set the target is T2, Cytochrome P450 2C8 (Homo sapiens, UniProt P10632).
T2 sequence (P10632 whole entry): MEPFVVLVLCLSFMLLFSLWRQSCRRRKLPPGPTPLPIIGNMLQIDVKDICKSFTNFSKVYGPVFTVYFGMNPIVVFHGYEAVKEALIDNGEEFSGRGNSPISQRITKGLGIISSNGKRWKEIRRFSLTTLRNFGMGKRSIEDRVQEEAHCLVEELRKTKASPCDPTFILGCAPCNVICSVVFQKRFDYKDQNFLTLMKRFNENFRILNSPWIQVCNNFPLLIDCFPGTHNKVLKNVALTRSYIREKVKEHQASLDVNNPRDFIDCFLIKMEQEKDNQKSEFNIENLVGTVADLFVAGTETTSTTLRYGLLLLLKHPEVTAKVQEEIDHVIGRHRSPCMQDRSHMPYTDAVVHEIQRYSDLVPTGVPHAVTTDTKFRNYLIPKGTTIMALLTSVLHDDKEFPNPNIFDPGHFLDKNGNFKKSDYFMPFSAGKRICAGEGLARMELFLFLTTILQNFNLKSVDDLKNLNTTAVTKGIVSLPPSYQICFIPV
In words: Inhibition of CYP2C8 in human liver microsomes using rosiglitazone as susbtrate incubated for 30 mins prior to substrate addition for 10 mins by LC-MS/MS analysis. The format is ADME.

Another data set has as its target T3, Cytochrome P450 1A2 (Homo sapiens, UniProt P05177).
T3 sequence (P05177 whole entry): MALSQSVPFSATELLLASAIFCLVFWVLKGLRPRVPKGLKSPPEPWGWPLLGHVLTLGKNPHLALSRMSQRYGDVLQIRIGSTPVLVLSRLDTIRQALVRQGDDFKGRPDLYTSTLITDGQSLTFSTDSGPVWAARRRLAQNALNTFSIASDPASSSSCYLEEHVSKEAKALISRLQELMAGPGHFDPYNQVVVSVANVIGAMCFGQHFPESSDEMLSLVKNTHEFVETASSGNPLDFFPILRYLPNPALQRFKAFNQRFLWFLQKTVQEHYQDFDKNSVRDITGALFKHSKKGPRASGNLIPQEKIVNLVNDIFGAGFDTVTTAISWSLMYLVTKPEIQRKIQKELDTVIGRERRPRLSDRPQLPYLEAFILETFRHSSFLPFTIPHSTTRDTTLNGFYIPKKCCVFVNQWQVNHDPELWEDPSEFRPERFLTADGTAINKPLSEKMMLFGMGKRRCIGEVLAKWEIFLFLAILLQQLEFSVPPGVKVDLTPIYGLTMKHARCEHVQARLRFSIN
Nature of the data set: Inhibition of CYP1A2 in human liver microsomes using phenacetin as susbtrate incubated for 30 mins prior to substrate addition for 10 mins by LC-MS/MS analysis. The format is ADME.

A further data set addresses T4, Orexin receptor type 2 (Homo sapiens, UniProt O43614).
T4 sequence (O43614 whole entry): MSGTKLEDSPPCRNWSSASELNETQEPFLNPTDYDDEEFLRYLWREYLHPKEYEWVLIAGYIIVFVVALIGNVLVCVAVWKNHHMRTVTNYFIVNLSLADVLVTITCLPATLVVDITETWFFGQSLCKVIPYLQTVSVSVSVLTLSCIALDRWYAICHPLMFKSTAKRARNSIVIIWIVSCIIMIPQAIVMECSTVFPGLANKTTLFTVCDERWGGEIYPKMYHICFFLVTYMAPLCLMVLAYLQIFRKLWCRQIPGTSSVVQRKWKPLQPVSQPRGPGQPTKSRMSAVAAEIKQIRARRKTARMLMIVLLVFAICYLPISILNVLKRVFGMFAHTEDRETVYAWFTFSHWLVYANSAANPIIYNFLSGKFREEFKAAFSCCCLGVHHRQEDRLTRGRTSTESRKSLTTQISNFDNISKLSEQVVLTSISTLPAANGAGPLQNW
Nature of the data set: Binding affinity to human OX2R by radioligand displacement binding assay.

The next data set concerns the target Cytochrome P450 2C9 (Homo sapiens, UniProt P11712). Nature of the data set: Inhibition of CYP2C9 in human liver microsomes using tolbutamide as susbtrate incubated for 30 mins prior to substrate addition for 10 mins by LC-MS/MS analysis. The format is ADME.
In a further data set the target is CYP3A (Homo sapiens, UniProt P08684+P20815+P24462+Q9HB55). Nature of the data set: Time dependent inhibition of CYP3A in human liver microsomes assessed as enzyme activity using midazolam as substrate at 10 uM incubated for 30 mins prior to substrate addition for 10 mins by LC-MS/MS analysis. The format is ADME. On the set-up: scale not given: the % may be the effect or the level left. The settings on record: probe midazolam, read-out: Activity. In a few lines: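 Test compound at 10 μM preincubated 30 min at 37 °C with human liver microsomes (0.2 mg/mL), with or without an NADPH-generating system. Mixture then diluted 10-fold into a marker-substrate cocktail plus NADPH system and incubated 10 min at 37 °C. Midazolam served as the CYP3A probe. Metabolites measured by LC−MS/MS. Result is the residual activity with NADPH relative to without, as % of control.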

Another data set has as its target Cytochrome P450 2D6 (Homo sapiens, UniProt P10635). In words: Inhibition of CYP2D6 in human liver microsomes using bufuralol as susbtrate incubated for 30 mins prior to substrate addition for 10 mins by LC-MS/MS analysis. The format is ADME.
The nature of data set [4]: Metabolic stability in human liver microsomes assessed as residual ratio at 0.3 uM after 15 mins by LC-MS analysis. The format is ADME. To be noted: read-out: Stability. In a few lines:
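Human liver microsomes (0.2 mg/mL) incubated with test compound at 0.3 μM in 0.1% DMSO for 15 min at 37 °C, with and without an NADPH-generating system. Reaction stopped with acetonitrile/methanol (7:3) containing internal standard. Parent compound quantified by LC−MS. Value is the residual ratio in the presence versus absence of NADPH.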

A short description of data set [5]: Aqueous solubility of the compound in Dulbecco's phosphate buffered saline at pH 7.4 by DMSO solution precipitation method. The format is physicochemical. In a few lines: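 Solubility in Dulbecco's PBS at pH 7.4, measured at room temperature by precipitation from a DMSO solution.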

≈ marks a conversion by molar mass, not a printed value.

Sequence of Cytochrome P450 2C9 (P11712 whole entry): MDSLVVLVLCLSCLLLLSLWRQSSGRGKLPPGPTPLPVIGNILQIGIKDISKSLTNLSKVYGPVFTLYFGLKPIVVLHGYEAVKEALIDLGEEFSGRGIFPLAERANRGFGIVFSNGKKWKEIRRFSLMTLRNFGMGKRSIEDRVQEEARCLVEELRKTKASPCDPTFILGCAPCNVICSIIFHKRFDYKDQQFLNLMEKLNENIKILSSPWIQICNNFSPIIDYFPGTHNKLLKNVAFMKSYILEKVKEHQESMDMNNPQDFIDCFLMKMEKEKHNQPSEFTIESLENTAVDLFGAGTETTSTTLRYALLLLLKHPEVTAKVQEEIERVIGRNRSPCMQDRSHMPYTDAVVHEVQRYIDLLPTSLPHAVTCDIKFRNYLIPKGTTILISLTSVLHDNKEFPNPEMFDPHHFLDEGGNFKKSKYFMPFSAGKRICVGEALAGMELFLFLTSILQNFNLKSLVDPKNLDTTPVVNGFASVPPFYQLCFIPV
Sequence of Cytochrome P450 2D6 (P10635 whole entry): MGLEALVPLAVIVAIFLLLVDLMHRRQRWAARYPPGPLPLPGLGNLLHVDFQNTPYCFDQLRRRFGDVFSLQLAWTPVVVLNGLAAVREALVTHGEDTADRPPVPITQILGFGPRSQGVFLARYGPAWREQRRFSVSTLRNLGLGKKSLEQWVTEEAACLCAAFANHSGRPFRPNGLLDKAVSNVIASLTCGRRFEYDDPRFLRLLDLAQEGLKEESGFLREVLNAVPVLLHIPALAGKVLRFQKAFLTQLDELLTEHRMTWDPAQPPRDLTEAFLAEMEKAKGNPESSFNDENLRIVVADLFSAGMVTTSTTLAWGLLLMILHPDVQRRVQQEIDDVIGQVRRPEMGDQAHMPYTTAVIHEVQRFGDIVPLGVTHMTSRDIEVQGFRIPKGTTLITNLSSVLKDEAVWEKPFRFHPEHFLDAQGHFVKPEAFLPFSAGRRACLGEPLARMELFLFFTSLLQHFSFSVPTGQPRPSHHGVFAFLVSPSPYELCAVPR

On to `COc1ccc(OC[C@@]2(c3ccccc3)C[C@H]2C(=O)Nc2ccc(C#N)cn2)cc1OC`, for which the Ratio in data set [1] came out at 1. Besides, the Ki in data set [2] was determined as 0.106 µM; on Orexin receptor type 2, 0.005 µM. The kinetic solubility was found to be 25 µM (≈ 10.7 µg/mL) in [3] and 15 µM (≈ 6.44 µg/mL) in data set [5]. For the same compound, the IC50 was 8.6 µM on Cytochrome P450 2C19; 8 µM at Cytochrome P450 2C8; above 10 µM against Cytochrome P450 1A2; above 10 µM at Cytochrome P450 2C9; above 10 µM against Cytochrome P450 2D6. Also, on CYP3A, the activity at 10 min, 10 µM amounted to 49%. The remaining at 0.25 h, 0.3 µM in data set [4] is 80%.

What is called Ki is a measure of affinity in units of concentration, obtained from inhibition or displacement. As usually defined, the kinetic solubility is solubility judged after dilution from a stock solution rather than from solid. Broadly, the IC50 is the midpoint of a concentration-inhibition curve.
